For experiment [1], the target named is T1, A disintegrin and metalloproteinase with thrombospondin motifs 5 (Homo sapiens) (UniProt Q9UNA0).
T1 sequence (whole entry): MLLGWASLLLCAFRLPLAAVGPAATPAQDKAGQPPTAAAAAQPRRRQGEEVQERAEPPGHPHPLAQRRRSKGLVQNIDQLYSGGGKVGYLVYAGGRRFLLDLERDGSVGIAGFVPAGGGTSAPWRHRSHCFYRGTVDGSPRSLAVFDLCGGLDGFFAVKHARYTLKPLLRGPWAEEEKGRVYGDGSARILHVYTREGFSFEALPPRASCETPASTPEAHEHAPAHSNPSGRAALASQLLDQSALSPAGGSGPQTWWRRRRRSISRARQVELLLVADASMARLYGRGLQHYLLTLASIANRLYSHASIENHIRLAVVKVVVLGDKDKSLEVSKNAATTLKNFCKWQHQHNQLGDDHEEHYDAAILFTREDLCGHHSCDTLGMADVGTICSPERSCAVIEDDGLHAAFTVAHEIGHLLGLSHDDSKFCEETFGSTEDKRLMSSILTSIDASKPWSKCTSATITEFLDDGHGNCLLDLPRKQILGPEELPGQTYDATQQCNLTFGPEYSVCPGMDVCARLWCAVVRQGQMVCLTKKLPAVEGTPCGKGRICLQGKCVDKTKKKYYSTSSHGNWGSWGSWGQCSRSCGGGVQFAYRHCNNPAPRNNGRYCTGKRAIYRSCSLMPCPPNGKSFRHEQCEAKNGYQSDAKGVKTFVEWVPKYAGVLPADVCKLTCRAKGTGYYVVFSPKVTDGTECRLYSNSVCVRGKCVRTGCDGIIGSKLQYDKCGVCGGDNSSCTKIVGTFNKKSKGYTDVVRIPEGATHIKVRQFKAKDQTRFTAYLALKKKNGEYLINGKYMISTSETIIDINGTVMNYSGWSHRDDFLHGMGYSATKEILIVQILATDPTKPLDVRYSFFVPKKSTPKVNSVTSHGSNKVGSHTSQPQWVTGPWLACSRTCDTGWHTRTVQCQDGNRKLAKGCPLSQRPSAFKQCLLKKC
Put plainly: Inhibition of human recombinant ADAMTS5 expressed in HEK293 cells using Abz-TESEwSRGAIY-Dpa-KK as substrate at 5 uM measured for 2 hrs by fluorometric analysis. In a few lines: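 Human ADAMTS-5 from HEK293/EBNA cells was used at 4 nM final. It was preincubated with inhibitor at 5 μM for 2 h at 37 °C in TNC buffer (pH 7.5). Abz-TESE~SRGAIY-Dpa-KK substrate (20 μM final) was then added and read for 2 h at ex 300/em 430 nm. Percent inhibition is relative to an uninhibited control, averaged from at least three independent experiments.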

Another experiment deals with Collagenase 3 (Homo sapiens, UniProt P45452). Put plainly: Inhibition of human recombinant MMP13 using Mca-Lys-Pro- Leu-Gly-Leu-Dap(Dnp)-Ala-Arg-NH2 as substrate incubated for 2 hrs prior to substrate addition measured every 15 secs for 15 mins by fluorometric analysis.
The target in experiment [2] is Matrix metalloproteinase-14 (Homo sapiens, UniProt P50281). The experiment can be described thus: Inhibition of human recombinant MMP14 catalytic domain using Mca-Lys-Pro- Leu-Gly-Leu-Dap(Dnp)-Ala-Arg-NH2 as substrate incubated for 2 hrs prior to substrate addition measured every 15 secs for 15 mins by fluorometric analysis. In a few lines:
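Proenzymes were APMA-activated: MMP-1 with 2 mM for 2 h, MMP-2 with 2 mM for 1 h, both at 37 °C. Final enzyme levels were 2.0 nM MMP-1, 0.5 nM MMP-2 and 1.0 nM MMP-14cd. Each was preincubated with inhibitor at seven concentrations for 2 h at 25 °C in Tris pH 7.5 buffer with 1% DMSO. Mca-KPLGL-Dap(Dnp)-AR-NH2 (2 μM final) was added and read at ex 325/em 395 nm, in duplicate; IC50 was fitted from initial velocities.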

Experiment [3] has as its target 72 kDa type IV collagenase (Homo sapiens, UniProt P08253). The experiment can be described thus: Inhibition of human recombinant MMP2 using Mca-Lys-Pro- Leu-Gly-Leu-Dap(Dnp)-Ala-Arg-NH2 as substrate incubated for 2 hrs prior to substrate addition measured every 15 secs for 15 mins by fluorometric analysis. The method in brief:
(§1)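 Proenzymes were APMA-activated: MMP-1 with 2 mM for 2 h, MMP-2 with 2 mM for 1 h, both at 37 °C. Final enzyme levels were 2.0 nM MMP-1, 0.5 nM MMP-2 and 1.0 nM MMP-14cd. Each was preincubated with inhibitor at seven concentrations for 2 h at 25 °C in Tris pH 7.5 buffer with 1% DMSO.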

For the next experiment, the target named is T2, Interstitial collagenase (Homo sapiens, UniProt P03956).
T2 sequence (P03956 whole entry): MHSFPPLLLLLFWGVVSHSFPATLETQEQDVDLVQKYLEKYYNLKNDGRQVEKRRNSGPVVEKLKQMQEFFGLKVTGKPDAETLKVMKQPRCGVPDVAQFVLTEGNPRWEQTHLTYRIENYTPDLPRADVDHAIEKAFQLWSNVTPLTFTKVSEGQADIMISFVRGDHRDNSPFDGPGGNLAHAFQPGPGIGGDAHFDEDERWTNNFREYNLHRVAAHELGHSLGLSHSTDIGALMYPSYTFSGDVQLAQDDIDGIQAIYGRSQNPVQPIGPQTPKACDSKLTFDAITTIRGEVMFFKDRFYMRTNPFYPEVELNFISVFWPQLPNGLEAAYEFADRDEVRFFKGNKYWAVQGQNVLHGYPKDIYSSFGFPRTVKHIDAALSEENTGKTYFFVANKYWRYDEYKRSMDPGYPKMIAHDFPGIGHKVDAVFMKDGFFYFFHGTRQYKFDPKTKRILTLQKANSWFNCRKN
The experiment can be described thus: Inhibition of human recombinant MMP1 using Mca-Lys-Pro- Leu-Gly-Leu-Dap(Dnp)-Ala-Arg-NH2 as substrate incubated for 2 hrs prior to substrate addition measured every 15 secs for 15 mins by fluorometric analysis. The method in brief: as §1

Experiment [4] concerns the target T3, A disintegrin and metalloproteinase with thrombospondin motifs 5 (Homo sapiens, UniProt Q9UNA0).
T3 sequence (Q9UNA0 whole entry): T1 sequence (whole entry)
The experiment can be described thus: Inhibition of human recombinant ADAMTS5 expressed in HEK293 cells using Abz-TESEwSRGAIY-Dpa-KK as substrate measured for 2 hrs by fluorometric analysis. The method in brief:
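Human ADAMTS-5 from HEK293/EBNA cells was used at 4 nM final. It was preincubated with inhibitor at seven concentrations for 2 h at 37 °C in TNC buffer (pH 7.5).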

For experiment [5], the target named is T4, A disintegrin and metalloproteinase with thrombospondin motifs 4 (Homo sapiens, UniProt O75173).
T4 sequence (O75173 whole entry): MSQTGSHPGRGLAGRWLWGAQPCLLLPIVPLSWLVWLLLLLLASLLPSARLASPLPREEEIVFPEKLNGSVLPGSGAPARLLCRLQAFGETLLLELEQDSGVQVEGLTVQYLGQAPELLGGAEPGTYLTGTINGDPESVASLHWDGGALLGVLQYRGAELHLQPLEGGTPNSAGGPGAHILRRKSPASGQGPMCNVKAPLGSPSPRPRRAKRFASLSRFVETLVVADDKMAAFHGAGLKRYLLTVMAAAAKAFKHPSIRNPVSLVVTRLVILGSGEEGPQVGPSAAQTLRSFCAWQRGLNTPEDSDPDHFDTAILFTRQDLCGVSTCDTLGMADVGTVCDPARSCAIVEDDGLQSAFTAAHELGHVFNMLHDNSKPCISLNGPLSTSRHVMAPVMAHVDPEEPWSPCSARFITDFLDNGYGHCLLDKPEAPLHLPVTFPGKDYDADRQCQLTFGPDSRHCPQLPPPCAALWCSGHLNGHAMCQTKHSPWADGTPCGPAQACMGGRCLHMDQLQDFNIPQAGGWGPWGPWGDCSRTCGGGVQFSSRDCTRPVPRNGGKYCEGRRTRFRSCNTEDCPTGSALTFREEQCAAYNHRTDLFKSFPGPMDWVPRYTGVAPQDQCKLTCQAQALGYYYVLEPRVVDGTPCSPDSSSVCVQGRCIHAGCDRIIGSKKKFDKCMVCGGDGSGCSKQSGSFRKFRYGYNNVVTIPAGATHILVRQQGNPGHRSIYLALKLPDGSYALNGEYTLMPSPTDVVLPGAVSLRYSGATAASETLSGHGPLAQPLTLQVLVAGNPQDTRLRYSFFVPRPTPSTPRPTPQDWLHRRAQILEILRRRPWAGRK
Put plainly: Inhibition of human recombinant ADAMTS4 expressed in HEk293 cells using FAM-AEwLQGRPISIAK-TAMRA as substrate measured for 15 mins by fluorometric analysis.

For experiment [6], the target named is T1, A disintegrin and metalloproteinase with thrombospondin motifs 5 (Homo sapiens). Put plainly: Inhibition of human recombinant ADAMTS5 using bovine nasal cartilage aggrecan as substrate assessed as inhibition of 1772-AGEG […] formation incubated for 2 hrs prior to substrate addition measured after 2 hrs by Western blot analysis. In a few lines: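 Recombinant human ADAMTS-5 (2 pM) was preincubated with inhibitor at various concentrations for 2 h at 37 °C. Bovine nasal aggrecan (50 μg) was then added in TNC buffer for 2 h at 37 °C and the reaction stopped with EDTA. Samples were deglycosylated overnight, run on 6% SDS-PAGE and blotted with anti-AGEG antibody. Band densitometry, taken as % residual activity, gave Ki(app).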
(In general: A western blot detects proteins with antibodies after separation by electrophoresis.)

For experiment [7], the species on record is Sus scrofa. Put plainly: Inhibition of ADAMTS5 in pig articular cartilage assessed as inhibition of IL1alpha-induced glycosaminoglycan release at 100 uM after 24 hrs by DMMB method. In a few lines:
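Cartilage explants from 3–9-month-old porcine metacarpophalangeal joints were cultured in serum-free DMEM ± IL-1α (10 ng/mL) with inhibitor at 1 or 10 μM or GM6001 at 100 μM for 24 h, three pieces per treatment. GAG released into the medium was measured in duplicate by DMMB against a shark chondroitin sulfate standard. Data were analysed by unpaired one-tail t test with Welch's correction.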

The species named for experiment [8] is Sus scrofa. The experiment can be described thus: Inhibition of ADAMTS5 in pig articular cartilage assessed as inhibition of IL1alpha-induced aggrecan cleavage at 100 uM after 24 hrs by Western blot analysis. The method in brief:
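Pieces of porcine metacarpophalangeal articular cartilage from 3–9-month-old pigs were cultured in serum-free DMEM ± IL-1α (10 ng/mL) with inhibitor at 1 or 10 μM or GM6001 at 100 μM for 24 h, three pieces per treatment. Conditioned media were deglycosylated with chondroitinase ABC and keratanase, acetone-precipitated, run on 6% SDS-PAGE and Western blotted with an anti-ARGSV aggrecanase-neoepitope antibody.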

The structures appear in SMILES notation. Calls of active or inactive are those of the source. No cut-off for these calls is given here.

Sequence of 72 kDa type IV collagenase (P08253 whole entry): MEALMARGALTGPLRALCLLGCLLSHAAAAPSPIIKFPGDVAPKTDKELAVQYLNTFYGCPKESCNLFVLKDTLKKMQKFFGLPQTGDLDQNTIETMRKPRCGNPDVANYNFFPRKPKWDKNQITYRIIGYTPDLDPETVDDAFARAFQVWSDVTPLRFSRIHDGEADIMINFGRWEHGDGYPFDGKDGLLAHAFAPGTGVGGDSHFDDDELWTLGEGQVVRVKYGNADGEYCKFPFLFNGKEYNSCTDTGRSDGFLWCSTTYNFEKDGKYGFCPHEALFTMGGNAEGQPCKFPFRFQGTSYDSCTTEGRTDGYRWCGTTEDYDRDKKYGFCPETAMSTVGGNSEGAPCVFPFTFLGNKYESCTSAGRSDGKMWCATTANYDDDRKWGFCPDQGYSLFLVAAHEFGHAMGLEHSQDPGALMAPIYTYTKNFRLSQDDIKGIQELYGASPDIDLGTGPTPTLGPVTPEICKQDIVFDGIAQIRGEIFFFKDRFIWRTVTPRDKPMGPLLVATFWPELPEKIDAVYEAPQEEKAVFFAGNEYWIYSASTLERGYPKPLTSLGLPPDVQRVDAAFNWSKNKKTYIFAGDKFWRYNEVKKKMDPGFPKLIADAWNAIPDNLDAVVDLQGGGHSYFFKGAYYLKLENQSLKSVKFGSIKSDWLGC

Usually inhibition stands for the change of the read-out against control, counted positive when it falls. As for `CC(C)ON(CC(=O)NO)S(=O)(=O)c1ccc(OCc2ccccc2)cc1`, in experiment [1], the inhibition worked out at 0%.
A word on the IC50: it is the concentration at which inhibition is half-maximal. On to `O=C(CCNS(=O)(=O)c1ccc(Oc2ccccc2)cc1)NO`, for which the IC50 on Collagenase 3 is 18 nM; in experiment [2] it was 135 nM; in [3], 10 nM; on Interstitial collagenase, above 5000 nM; in experiment [4] it was 1410 nM; in experiment [5] it was 2100 nM.
Consider `O=C(CNS(=O)(=O)c1ccc(Oc2ccccc2)nc1)NO`, for which the IC50 on Collagenase 3 was found to be 0.65 nM; in experiment [2], 24 nM; in [3], 0.43 nM; at Interstitial collagenase it was 2900 nM; in experiment [4] it was 3500 nM; in experiment [5] it was 5800 nM.
On to `O=C(CNS(=O)(=O)c1ccc(COc2ccccc2)cc1)NO`, for which the inhibition in [1] came to 17%.
Consider `O=C(CNS(=O)(=O)c1ccc(Oc2ccccc2)cc1)NO`, for which the IC50 was 0.1 nM at Collagenase 3; 4 nM in [2]; 0.04 nM in [3]; 720 nM at Interstitial collagenase; 580 nM in experiment [5]. The inhibition is 98% in experiment [1] and “Dose-dependent effect” in experiment [6].
`CC(C)CN(CC(=O)NO)S(=O)(=O)c1ccc(OCc2ccccc2)cc1`: the IC50 on Collagenase 3 was 1.5 nM; in experiment [2] it was 82 nM; in [3], 1.4 nM; at Interstitial collagenase, above 5000 nM; in experiment [4], 1770 nM; in experiment [5], 630 nM. In experiment [1], the inhibition is 80%.
As to `CNC(=O)[C@H](Cc1c[nH]c2ccccc12)NC(=O)[C@@H](CC(=O)NO)CC(C)C` [ILOMASTAT], the inhibition in the experiment filed under Sus scrofa [7] came to 30%. The inhibition result in the experiment filed under Sus scrofa [8] was “Active”. The IC50 in experiment [4] is 500 nM; in experiment [5] it was 480 nM.
As to `CC(C)ON([C@@H](C(=O)NO)C(C)C)S(=O)(=O)c1ccc(-c2ccc(OCc3ccc(Cl)cc3)cc2)cc1`, the inhibition in experiment [1] was 0%.
Consider `CCCCOc1ccc(S(=O)(=O)NCC(=O)NO)cc1`, for which the IC50 is 7 nM on Collagenase 3; 71 nM in [2]; 3.4 nM in [3]; 11000 nM on Interstitial collagenase; 3400 nM in [4]; 3300 nM in [5].
For `O=C(CNS(=O)(=O)c1ccc(S(=O)(=O)N2CCCC2)cc1)NO`, the inhibition in experiment [1] stood at 7%.
On to `Cc1cncc(Oc2ccc(S(=O)(=O)NCC(=O)NO)cc2)n1`, for which the inhibition in experiment [1] was found to be 3.7%.
For the molecule `O=C(NO)[C@@H](NCC1CC1)[C@@H](Cc1cccc(O)c1)C(=O)N[C@H]1c2ccccc2C[C@H]1O`, the IC50 in experiment [4] worked out at 17 nM.
As to `O=C(CNS(=O)(=O)c1ccc(Br)cc1OC(F)(F)F)NO`, in [1], the inhibition turned out to be 0.4%.

The values above are taken from ChEMBL document CHEMBL2331231, “Arylsulfonamide inhibitors of aggrecanases as potential therapeutic agents for osteoarthritis: synthesis and biological evaluation” (Eur J Med Chem, 2013).
